# MDM2 E3 inh: Mdm2 E3 ligase (human) inhibition; cell-based MDM2 ubiquitination luciferase reporter, 2 h; 0 = plate control, 100 = twice control, blank-subtracted; Q00987; signal enhancement, % at 5 µM; 210,000 tested, 0.11% active;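 active = signal enhancement of 30% or more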;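 also: luminescence tracks abundance of the self-degrading MDM2-luciferase fusion protein; higher signal means inhibition of MDM2 E3 ligase activity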
# Target sequence (Q00987 whole entry, looked up, the tested form may be a part): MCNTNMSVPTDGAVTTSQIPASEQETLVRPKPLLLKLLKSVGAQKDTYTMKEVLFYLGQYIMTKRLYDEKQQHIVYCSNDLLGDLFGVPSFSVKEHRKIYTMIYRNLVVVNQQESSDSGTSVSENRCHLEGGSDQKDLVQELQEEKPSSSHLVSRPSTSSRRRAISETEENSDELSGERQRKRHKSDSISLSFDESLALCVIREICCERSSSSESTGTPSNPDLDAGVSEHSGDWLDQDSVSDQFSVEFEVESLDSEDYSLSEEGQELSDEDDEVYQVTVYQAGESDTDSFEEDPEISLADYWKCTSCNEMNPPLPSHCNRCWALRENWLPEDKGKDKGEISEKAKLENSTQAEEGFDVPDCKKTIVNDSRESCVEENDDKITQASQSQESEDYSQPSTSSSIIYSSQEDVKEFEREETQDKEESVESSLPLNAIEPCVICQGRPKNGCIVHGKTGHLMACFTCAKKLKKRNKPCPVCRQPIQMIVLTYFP
#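 Assay system: stable mammalian line carrying autodegrading MDM2–luciferase fusion reporter; Input: 2000 cells in each well; Compound dosing: single-point 5 µM; Schedule: 2 h compound exposure at 37 °C; Signal: SteadyLite luciferase luminescence after 15 min room-temperature reagent incubation; Evaluation: % luminescence enhancement versus blank-corrected plate control mean; Benchmarks: plate controls and plate blanks.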
# TNF necrop inh: TNF-alpha cell death inhibition in Jurkat FADD-/- cells; 220,000 tested, 0.068% active; activation (protection from cell death), % at 10 µM; Jurkat FADD-/- TNF necroptosis rescue, ATP luminescence, 24 h; 0 = TNF only, 100 = no-TNF cells;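 active = activation, meaning protection from cell death, of at least 50% relative to plate controls; inactive = activation below 50%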;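 also: necroptosis triggered by 40 ng/mL TNF-alpha added together with compound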
# Autophagy mod: modulators of autophagy | AID 463193 | MEF GFP-LC3 puncta imaging; test concentration mostly 10 µM | 190,000 tested, 0.98% active | calls only at 10 µM (by protocol);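 active = percentage of spot-positive cells more than 3 SD above its plate mean, without a fluorescence outlier flag or 80% toxicity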;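 also: spot-positive cell cutoff set from DMSO-treated cells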
# Dynein transport: dynein cargo transport inhibition; 3617.4 mouse cells, GR-EGFP nuclear translocation imaging; test concentration mostly 20 µM; stimulated with dexamethasone, 1 µM; hits give low values; z-score, hits read low; 220,000 tested, 0.47% active; AID 1381;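 active = plate z-score of nuclear minus cytoplasmic receptor signal below a set negative limit, without overly bright fluorescence or cell loss, cut at about -3.5 in these data, passing the limit was not always enough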;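 also: z-score of nuclear minus cytoplasmic ring GR-EGFP intensity difference per well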
#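 Also added: dexamethasone, 1.0 µM final. Medium: tet-free, stripped-serum medium. Detection: fixed, Hoechst-stained cells imaged at 10x for EGFP. Read-out: nuclear-to-cytoplasmic GR-EGFP distribution per well. Times: induction 48 h, compound 1 h, agonist 30 min.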
# zVAD death inh: blocks zVAD induced death of L929 cells | viability rescue, % at 10 µM | L929 zVAD necroptosis rescue, ATP luminescence, 24 h; with zVAD 60 µM | 220,000 tested, 0.38% active;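 active = activation, scaled between plate controls, above about 75%, limit read from the data; inactive = activation under that limit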;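 also: 0% = zVAD with DMSO and 100% = DMSO alone without zVAD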
# Hck Nef HTS: inhibitors of human Hck kinase activated by Nef; 220,000 tested, 0.68% active; inhibition, % at 20 µM; P08631; AID 463187; Recombinant Hck-YEEI plus Nef, Z-Lyte FRET kinase assay;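 active = Hck-Nef kinase inhibition above about 50%, limit read from the data; inactive = inhibition below that limit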;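 also: 0% = DMSO with Hck plus Nef and 100% = Hck alone without Nef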
# zVAD death conf: confirmed blocker of zVAD induced death in L929 cells; shares compounds with zVAD death inh; L929 zVAD-induced necroptosis rescue, ATP luminescence, 24 h; activation (protection from necroptosis), % at 10 µM; 760 tested, 16% active; AID 463117;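 active = mean protection from necroptosis of at least 50% over duplicate tests; inactive = mean protection below 50%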;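 also: 0% = cells with zVAD alone and 100% = vehicle cells without zVAD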
# The depositor's hits bear a star; i = inactive; / = no result shown. Sampled rows, rich in hits. Any-hit rate of the full collection: about 2.4%.
SMILES,MDM2 E3 inh,TNF necrop inh,Autophagy mod,Dynein transport,zVAD death inh,Hck Nef HTS,zVAD death conf
Cc1ccc(NC(=O)CCC(=O)N/N=C/C=C/c2ccccc2)cc1,-6.2,3.2,i,0.151,1.7,2.2,/
N#Cc1cccc(NC(=O)COc2ccc(-n3ccnc3)cc2)c1,-2.3,-2.2,i,-0.35,77.3*,1.4,67.7*
CCOC(=O)c1cnn(-c2cc(Oc3ccccc3C)ncn2)c1N,-13.0,-1.4,i,0.0605,0.6,-0.3,/
COc1cc(CO)ccc1OCC(=O)Nc1ccc(Br)cc1,-9.7,1.3,i,-0.787,76.0*,8.4,0.4
Cc1c(Cl)cccc1NC(=S)NCC(c1cccnc1)N(C)C (configuration not stated),-4.6,0.3,i,-1.05,0.7,21.0,/
Brc1ccc(COn2ccnc2)cc1,-8.1,61.3*,i,1.06,91.4*,0.9,74.9*
CCC(=O)Nc1ccc(C(=O)NNC(=O)COc2cc(C)ccc2C)cc1,-3.8,0.6,i,0.506,84.6*,2.0,45.1
CCOc1ccccc1C(=O)N1CCN=C1SC,-6.3,-2.9,i,-0.162,-0.1,2.4,/
CCC(C)C(NC(N)=O)C(=O)Nc1ccc(C(=O)OC)cc1 (configuration not stated),5.9,0.5,i,-0.104,77.8*,-10.0,4.1
CSc1nc2c(c(=O)[nH]1)C(c1cccs1)C1=C(CCCC1=O)N2 (configuration not stated),-2.3,-0.7,i,-0.4,0.9,2.3,/
O=C(Nc1ccc(F)cc1)OCCOc1ccc(Br)cc1,-21.6,1.1,/,0.54,0.2,-1.2,/
CCCS(=O)(=O)Nc1ccc2cn[nH]c2c1,0.2,1.4,i,1.23,1.9,-27.6,/
COCCn1c(N)c(N(Cc2ccccc2)C(=O)c2oc3ccccc3c2C)c(=O)[nH]c1=O,8.2,-0.7,i,-0.136,1.8,22.7,/
O=C(Cn1cnc([N+](=O)[O-])n1)NCc1ccccc1,-4.2,4.4,i,-0.788,0.0,-0.3,/
Cc1ccc(C)c(NS(=O)(=O)c2cc(C(=O)NCCC3=CCCCC3)ccc2C)c1,-0.6,-4.1,i,0.0585,0.0,0.1,/
O=c1oc2ccccc2n1CSC1=NCCS1,-8.8,61.0*,i,-0.636,100.9*,7.0,1.3
CCOC(=O)c1c(C)oc2c1cc(O)c1ccccc12,-13.3,-0.1,i,-0.692,1.1,0.0,/
Cc1ccc(C(=O)COc2cc(C)nc3nncn23)cc1,-12.5,1.9,/,0.621,0.6,7.7,/
COc1cccc(C(=O)NN2C(=S)N(c3ccccc3)C(=O)C2CC(N)=O)c1 (configuration not stated),-29.6,6.2,/,-1.25,0.0,13.0,/
CCOc1ccc2nc(NC(=O)C3CCN(S(=O)(=O)c4cnc[nH]4)CC3)sc2c1,-13.8,-0.1,i,-0.672,83.2*,6.2,10.4
CCC(=O)Nc1ccc(C(=O)CSc2nc3ccc(C)cc3[nH]2)cc1,0.2,2.6,i,-1.16,75.6*,2.1,38.9
Cc1ccc(/C(O)=C/c2nc3ccccc3oc2=O)cc1,14.7,16.9,/,-0.99,77.3*,16.4,1.1
Cc1nc2ncccn2c1-c1csc(Nc2ccc(O)cc2)n1,-16.9,-9.3,i,2.03,88.1*,35.6,0.6
N=c1nc(N)nc2n1NC(c1ccc(F)cc1)=CS2,5.7,20.5,i,-0.427,81.2*,-13.2,39.8
COc1ccc(N2C3=C(CC4=C2CC(C)(C)CC4=O)C(=O)CC(C)(C)C3)cc1,-1.1,2.3,i,11.1,95.0*,4.6,40.3
SMILES,MDM2 E3 inh,TNF necrop inh,Autophagy mod,Dynein transport,zVAD death inh,Hck Nef HTS,zVAD death conf
Cc1ccc2nc(NC(=O)C3CCN(S(=O)(=O)c4cccnc4)CC3)sc2c1,-0.5,-1.9,i,0.987,79.9*,-0.2,4.7
O=C(NCc1nc2ccccc2[nH]1)c1ccc(Cl)c(S(=O)(=O)N2CCCC2)c1,-21.3,2.4,i,-0.204,-0.6,2.8,/
CCN(CC)CCOc1ccc(Br)cc1,-4.5,0.4,i,0.576,0.3,0.8,/
Cc1ccc(N=Nc2c(N)[nH]n3c(=O)cc(C)nc23)cc1,6.7,1.6,i,-0.681,76.5*,0.6,0.1
COc1ccc(N2C3=C(CC4=C2CCCC4=O)C(=O)CCC3)cc1,/,-3.7,i,-0.407,-0.1,20.7,/
c1cncc(-c2nc(NCCCn3ccnc3)c3ccccc3n2)c1,-17.0,1.1,i,-0.887,75.1*,37.7,32.4
C(=N/Nc1nccs1)/c1cccnc1,-7.3,6.8,i,-0.626,78.1*,19.1,3.5
CC(C)CN1C(=O)c2ccc(C(=O)Nc3c[nH]c(=O)[nH]c3=O)cc2C1=O,-1.8,-0.9,i,-0.676,0.3,-8.3,/
Cc1ccc(/C=C2/SC(=S)N(CC(=O)Nc3ncc(Cc4ccc(C)cc4)s3)C2=O)cc1,-2.7,-0.8,i,-0.0985,75.2*,-17.6,0.2
O=C(c1cccc2c1C(=O)N(Cc1cccnc1)C2)N1CCN(c2ccccc2)CC1,11.2,-1.3,i,-1.37,0.6,6.4,/
NC(=O)c1ccc(NC(=O)COC(=O)C2CC(=O)N(Cc3ccccc3)C2)cc1 (configuration not stated),-12.9,0.5,i,0.0927,7.3,20.7,/
O=C(Nc1nccs1)c1ccc(S(=O)(=O)NCC2CCCCC2)cc1,-13.4,-4.6,i,-0.261,122.7*,-0.4,52.5*
CCn1c(SCC(=O)N(C(C)C)C(C)C)nnc1-c1cc2ccccc2cc1O,-0.3,-5.3,i,1.36,0.0,-0.4,/
O=C(NNS(=O)(=O)c1ccc(F)cc1)C1CCN(Cc2cccc(F)c2)CC1,-10.9,1.5,i,-0.766,-2.0,14.0,/
CCOC(=O)c1sc(NC(=O)C(C)Sc2nnc(N)s2)nc1C (configuration not stated),-6.6,1.1,i,0.392,77.8*,10.4,1.9
CN1CCN(c2ccc(-c3ccnn3C(=O)Nc3ccccc3)cc2)CC1,5.7,8.6,i,-0.119,83.6*,-5.6,29.5
Cc1ccc2c(c1)/C(=N/OS(=O)(=O)c1ccccc1)CCS2,/,-4.4,i,-0.178,0.7,-0.9,/
CC(C)(C)c1ccc(NC(=O)COC(=O)C2(C)CC2(Cl)Cl)cc1 (configuration not stated),-11.5,3.7,i,-0.276,76.7*,23.6,2.3
COc1ccc(NC(=O)Nc2nc3c(s2)CCCC3)cc1,-7.5,7.8,i,0.491,79.4*,39.4,32.6
O=C(CCc1ccccc1)n1nc(-c2ccco2)nc1SCc1ccccc1,-15.3,-0.1,i,2.56,-1.2,0.4,/

# Screening results deposited in PubChem BioAssay by several laboratories.
